Assay outcomes: PubChem, Johns Hopkins Ion Channel Center
In the library only some 2.3% were active in any assay of this set; here they are far more common.
TRPC6 inh: blocks the mouse TRPC6 cation channel; Q61143; HEK293-TRPC6, membrane potential dye, ACh-evoked depolarization; hits give low values; B-score at 10 µM; 310,000 tested, 1.1% active;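 active = B-score under library mean minus 3 SD, initial fluorescence not abnormally high, positive integrated signal ratio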;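 also: B-score derived from integrated fluorescence ratio over the kinetic read; more negative B-score means stronger inhibition of depolarization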
Target sequence (Q61143 whole entry, looked up): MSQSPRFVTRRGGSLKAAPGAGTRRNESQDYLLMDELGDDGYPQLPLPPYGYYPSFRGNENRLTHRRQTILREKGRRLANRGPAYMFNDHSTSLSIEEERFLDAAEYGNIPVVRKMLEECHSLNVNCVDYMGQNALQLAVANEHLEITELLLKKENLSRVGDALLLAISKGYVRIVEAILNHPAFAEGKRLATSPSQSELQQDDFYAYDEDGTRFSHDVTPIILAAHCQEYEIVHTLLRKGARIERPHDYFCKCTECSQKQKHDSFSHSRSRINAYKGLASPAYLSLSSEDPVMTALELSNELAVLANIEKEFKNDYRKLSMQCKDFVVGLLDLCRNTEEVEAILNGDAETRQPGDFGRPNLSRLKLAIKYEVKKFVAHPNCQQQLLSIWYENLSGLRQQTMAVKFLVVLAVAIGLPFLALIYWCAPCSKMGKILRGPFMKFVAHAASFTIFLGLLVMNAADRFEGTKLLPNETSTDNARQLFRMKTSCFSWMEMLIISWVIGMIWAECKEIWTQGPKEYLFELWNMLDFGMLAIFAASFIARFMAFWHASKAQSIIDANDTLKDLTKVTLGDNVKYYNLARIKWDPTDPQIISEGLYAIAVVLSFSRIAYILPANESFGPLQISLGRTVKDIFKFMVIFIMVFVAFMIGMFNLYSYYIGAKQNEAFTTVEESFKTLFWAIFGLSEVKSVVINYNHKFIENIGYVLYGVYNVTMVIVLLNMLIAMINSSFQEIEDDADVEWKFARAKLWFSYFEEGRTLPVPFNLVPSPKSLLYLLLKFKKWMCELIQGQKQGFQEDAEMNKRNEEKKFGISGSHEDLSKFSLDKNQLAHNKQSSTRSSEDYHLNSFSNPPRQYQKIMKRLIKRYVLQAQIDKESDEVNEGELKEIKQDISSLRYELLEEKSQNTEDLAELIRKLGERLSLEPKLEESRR
TRPC4 act: opens the mouse TRPC4 cation channel. B-score at 10 µM. Q9QUQ5. AID 2237. 310,000 tested, 0.49% active. HEK293 TRPC4beta/mu-opioid, Fluo4 calcium fluorescence; hits give high values;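 active = B-score above 5 SD of library B-scores, and initial fluorescence ratio not above library mean plus 5 SD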;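 also: positive B-score marks a calcium rise read as TRPC4 activation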
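Material: HEK293 stable line with TRPC4beta plus mu-opioid receptor; technique: Fluo4 calcium-sensitive dye fluorescence, kinetic, 1 Hz baseline; timing: Fluo4 dye loading 45 min at room temperature, 110 s recording; controls: assay buffer as low control, maximal DAMGO as high control; read-out: integrated baseline-normalised fluorescence ratio, converted to per-well B score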
TRPC4 block: TRPC4 (mouse) channel inhibition; Q9QUQ5; HEK293 TRPC4beta/mu-opioid, DAMGO-evoked Fluo4 calcium flux; hits give low values; B-score at 10 µM; 300,000 tested, 0.39% active;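 active = B-score over 3 SD under the library average, no early fluorescence shift, positive overall ratio signal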
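System: stable TRPC4beta/mu-opioid receptor HEK293 cells; Dosing: single-point compound dosing; Measured by: Fluo4 Ca2+ flux fluorescence; Read-out basis: per-well B score of integrated baseline-normalized Fluo4 ratio.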
TRPC6 activator: activates the mouse TRPC6 cation channel; Q61143; AID 2550; 310,000 tested, 0.13% active; B-score at 10 µM; HEK293-TRPC6 membrane potential dye fluorescence; hits give high values;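 active = B-score of the integrated fluorescence ratio above library mean plus 3 SD, and starting fluorescence ratio within library mean plus 5 SD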;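 also: higher score means more depolarization so channel activation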
TRPC4 PAM: TRPC4 (mouse) allosteric potentiation. Q9QUQ5. HEK293 TRPC4beta/mu-opioid, DAMGO EC20, Fluo-4 Ca2+ flux; hits give high values. B-score at 10 µM. 310,000 tested, 0.42% active;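 active = B-score of calcium response area above 5 SD of library B-scores, with initial fluorescence ratio within 5 SD of library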
TRPC4 sel inh 2: second check of whether TRPC6 inhibitors also affect mouse TRPC4; shares compounds with TRPC6 inh; HEK293 TRPC4/MOR, membrane potential dye fluorescence; channel activated by saturating DAMGO dose; inhibition, % at 10 µM; 920 tested, 42% active; AID 2776;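 active = compounds whose fluorescence signal differed from control wells by over 3 SD, either direction, in both duplicate plates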
TRPC4 spec: mouse TRPC4 off-target activity of TRPC6 inhibitors | HEK293 TRPC4/mu-opioid, membrane potential fluorescence | 920 tested, 61% active | shares compounds with TRPC6 inh | activity change, negative = inhibition, % at 10 µM;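 active = rise or fall in signal beyond 3 SD of buffer-only wells in both replicate plates, either sign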;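 also: integrated kinetic ratio of fluorescence range over baseline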
HEK293 MPD ctr 2-1: parental HEK293 nonspecific activity of TRPC6 inhibitors, second screen; shares compounds with TRPC6 inh; parental HEK293 membrane potential dye fluorescence; maximal acetylcholine challenge after compound addition; signal change vs control, % at 10 µM; 920 tested, 31% active;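 active = membrane potential signal moving either way by over 3 SD of the maximum-effect control, in both duplicate plates, meaning non-specific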
HEK293 MPD ctr-1: checks TRPC6 inhibitor effects in parental HEK293 cells | membrane potential signal change, % at 10 µM | parental HEK293 membrane potential dye fluorescence | shares compounds with TRPC6 inh | 920 tested, 60% active;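 active = membrane potential signal shifting up or down by more than 3 SD of buffer-only wells, on both duplicate plates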
HEK293 MPD ctr-2: parental HEK293 nonspecific activity of TRPC6 modulators; shares compounds with TRPC6 inh; membrane potential dye fluorescence; membrane potential signal change, % at 10 µM; 2,400 tested, 51% active; AID 488924;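 active = membrane potential signal moves up or down beyond 5 SD from buffer-only wells, on both duplicate plates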
HEK293 MPD ctr 2-2: second check of TRPC6 modulator effects in parental HEK293 cells; AID 488926; 2,400 tested, 14% active; shares compounds with TRPC6 inh; inhibition, % at 10 µM; membrane potential dye fluorescence; after compound, maximal acetylcholine stimulation;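 active = membrane potential signal drops by more than 5 SD from the mean control signal, in both duplicate plates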
TRPC4/MOR mod: mouse TRPC4 off-target activity of TRPC6 modulators | percent change from control (negative = decrease, positive = increase), % at 10 µM | HEK293 TRPC4/mu-opioid, membrane potential fluorescence | 2,400 tested, 69% active | shares compounds with TRPC6 inh | AID 488927;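 active = membrane potential signal moved up or down beyond 5 SD of buffer control wells, in both duplicate plates, actives on both sides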
TRPC4/MOR inh 2: second selectivity test of TRPC6 modulators against mouse TRPC4; 2,400 tested, 55% active; HEK293 TRPC4/mu-opioid, membrane potential dye fluorescence; stimulated with maximal-effect DAMGO; AID 488928; shares compounds with TRPC6 inh; inhibition, % at 10 µM;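 active = drop in membrane potential signal beyond 5 SD of the control wells in both duplicate plates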;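 also: TRPC4 counter screen for TRPC6 hits run under conditions tuned for TRPC6 not TRPC4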
TRPC6 block conf: mouse TRPC6 inhibitor confirmation; shares compounds with TRPC6 inh; HEK293-TRPC6, membrane potential dye, ACh-evoked depolarization; inhibition, % at 10 µM; 3,300 tested, 43% active;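 active = fluorescence ratio falls more than 5 SD below the full-stimulation control mean, in both duplicate runs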;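 also: integrated fluorescence ratio of peak minus minimum over baseline after agonist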
TRPC6 act conf: mouse TRPC6 activator confirmation. shares compounds with TRPC6 inh. HEK293-TRPC6 membrane potential dye fluorescence, FDSS. activation, % at 10 µM. 2,800 tested, 11% active. AID 488961;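 active = ratio signal rise beyond 5 SD above unstimulated control wells' mean, seen in both duplicate runs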
Of the large screens only hits and unclear results are named; the others gave an inactive call (follow-up assays come after a bar, where shown).

CCCCCCn1cc(C(=O)OCC)c(=O)c2cc(F)c(F)cc21	TRPC6 inh -5.1, TRPC4 block -6 | HEK293 MPD ctr-2 inactive | HEK293 MPD ctr 2-2 inactive | TRPC4/MOR mod inactive | TRPC4/MOR inh 2 46% | TRPC6 block conf inactive | TRPC6 act conf inactive
CCOC(=O)c1nnn2c1nc(N1CCN(C)CC1)c1ccccc12	TRPC6 inh -8.4 | HEK293 MPD ctr-2 -238% | HEK293 MPD ctr 2-2 74% | TRPC4/MOR mod -42% | TRPC4/MOR inh 2 53% | TRPC6 block conf 61% | TRPC6 act conf inactive
COc1cccc(OCC(O)CNC(C)c2ccccc2)c1 (stereo not drawn)	none
Cc1ccccc1Nc1c(-c2ccc(N3CCOCC3)cc2)nc2cnccn12	none
Cc1c(O)c(CN2CCCC2)cc2c3c(c(=O)oc12)CCC3	TRPC6 inh -5.03 | HEK293 MPD ctr-2 -254.5% | HEK293 MPD ctr 2-2 inactive | TRPC4/MOR mod -46.0% | TRPC4/MOR inh 2 inactive | TRPC6 block conf inactive | TRPC6 act conf inactive
CC1CCN(C(=O)c2ccc3c(c2NCCO)C(=O)c2ccccc2C3=O)CC1	TRPC6 inh -7.7 | HEK293 MPD ctr-2 -209% | HEK293 MPD ctr 2-2 inactive | TRPC4/MOR mod -35% | TRPC4/MOR inh 2 76% | TRPC6 block conf 51% | TRPC6 act conf inactive
CCCCc1ccc(-c2csc(/C(C#N)=C\c3ccc(C)o3)n2)cc1	TRPC6 inh -8.41 | TRPC4 sel inh 2 inactive | TRPC4 spec inactive | HEK293 MPD ctr 2-1 inactive | HEK293 MPD ctr-1 inactive | TRPC6 block conf inactive
O=C(Nc1nc2ccccc2s1)C1CCN(S(=O)(=O)c2cc([N+](=O)[O-])ccc2Cl)CC1	none
CCOC(=O)c1c(C)n(C)c2ccc(O)c(CN(C)C)c12	TRPC6 inh -8.7 | HEK293 MPD ctr-2 -242% | HEK293 MPD ctr 2-2 inactive | TRPC4/MOR mod -41% | TRPC4/MOR inh 2 59% | TRPC6 block conf 62% | TRPC6 act conf inactive
Cc1cc(NC(=O)NCC(F)(F)F)no1	none
Cc1ccc(CN(C(=O)Cc2cccs2)C(C(=O)NC2CCCC2)c2ccncc2)cc1 (stereo not drawn)	none
CCCCCn1c2c(c(=N)c3ccccc31)CCC2	TRPC6 inh -8.1, TRPC4 block -8 | TRPC4 sel inh 2 56% | TRPC4 spec -26% | HEK293 MPD ctr 2-1 20% | HEK293 MPD ctr-1 -388% | TRPC6 block conf 71% | TRPC6 act conf inactive
CN(CC(=O)Nc1cc(Cl)cc(Cl)c1)Cc1cccs1	none
COc1ccc(NC(=O)NC2CCCc3ccccc32)c(OC)c1 (stereo not drawn)	none
COc1ccc(S(=O)(=O)Nc2ccccc2-c2nnn(CC(=O)Nc3ccccc3OC)n2)cc1	TRPC6 inh -5.3 | HEK293 MPD ctr-2 inactive | HEK293 MPD ctr 2-2 inactive | TRPC4/MOR mod inactive | TRPC4/MOR inh 2 inactive | TRPC6 block conf inactive | TRPC6 act conf inactive
COCCn1c(SCC(=O)N2CCOCC2)nc2ccccc2c1=O	none
CCN(CC)CCCNC(=O)CCC(=O)Nc1ccc2nc(N3CCCCC3)cc(C)c2c1	none
Nc1nc(COc2ccc(F)cc2Cl)nc(N2CCCCC2)n1	none
OCCn1c(-c2ccc(F)cc2)csc1=Nc1ccccc1	TRPC6 inh -7.45 | HEK293 MPD ctr-2 119.5% | HEK293 MPD ctr 2-2 inactive | TRPC4/MOR mod 12.5% | TRPC4/MOR inh 2 31.0% | TRPC6 block conf 74.0%
COC(=O)c1ccc(CN2CCN(CCC(C)C)C(CCO)C2)cc1 (stereo not drawn)	TRPC6 inh -5.2 | HEK293 MPD ctr-2 99% | HEK293 MPD ctr 2-2 inactive | TRPC4/MOR mod 10% | TRPC4/MOR inh 2 inactive | TRPC6 block conf inactive
O=C(O)COc1ccccc1/C=N/NC(=O)CN1CCN(Cc2ccc(Cl)cc2)CC1	none
OCCNCC(O)CN1c2ccccc2Sc2ccccc21 (stereo not drawn)	none
Cc1cc(OCC(=O)NCCc2cccc(F)c2)c2c(C)cc(=O)oc2c1	none
COc1ccc(-c2cc(N3CCCC3)n3ncnc3n2)cc1	TRPC6 inh -6.52 | HEK293 MPD ctr-2 134.5% | HEK293 MPD ctr 2-2 inactive | TRPC4/MOR mod 26.0% | TRPC4/MOR inh 2 inactive | TRPC6 block conf inactive
C#CCCOC(=O)N1C2=NC(C(=O)OC)=C(C(=O)OC)[C@@H]3N(C)c4ccccc4[C@]23C[C@H]1C(=O)OC	none
COCC(=O)NC1CC2CCCC(C1)N2Cc1ccccc1 (stereo not drawn)	none
COc1ccccc1CNC(=O)C1CCN(Cc2nc(-c3cccc(Cl)c3)oc2C)CC1	TRPC6 inh -9.5 | HEK293 MPD ctr-2 115% | HEK293 MPD ctr 2-2 inactive | TRPC4/MOR mod 15% | TRPC4/MOR inh 2 97% | TRPC6 block conf inactive
O=c1[nH]ncc(N2CCCC2)c1Cl	none
